# Calls of active or inactive are those of the source. No cut-off for these calls is given here.
# Assays:
# U-87 MG [1] = test: Induction of necrosis in human U87MG cells at 0.6 to 10 uM after 24 hrs by trypan blue assay; type: functional, cell-based; conditions: U-87MG ATCC
# How it was run: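 U87MG cells treated 24 h at the indicated concentrations. Death scored as percent trypan blue-positive cells. Caspase activity measured in parallel with a rhodamine 110 bis-(N-Z-DEVD amide) fluorogenic substrate and read in relative fluorescence units.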
# U-87 MG [2] = test: Induction of apoptosis in human U87MG cells assessed as caspase activation at 0.6 to 10 uM after 24 hrs by rhodamine-based fluorescence assay; type: functional, cell-based; conditions: U-87MG ATCC
# How it was run: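 U87MG or T98G cells exposed 24 h to the listed concentrations. Caspase activity was read as relative fluorescence units from the rhodamine 110 bis-(N-Z-L-aspartyl-L-glutamyl-L-valyl-aspartic acid amide) fluorogenic substrate.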
# U-87MG ATCC = test: Induction of cell death in human U87MG cells at 4.2 to 18.4 uM after 24 hrs by trypan blue assay in presence of zVAD-fmk; type: functional, cell-based
# [3] = molecular target: Ubiquitin carboxyl-terminal hydrolase isozyme L1 (Homo sapiens) (UniProt P09936); test: Inhibition of GST-tagged recombinant full-length UCHL1 (unknown origin) expressed in bacteria using Ub-AMC as substrate preincubated for 30 mins before substrate addition measured after 60 mins by fluorescence assay
# Chain of Ubiquitin carboxyl-terminal hydrolase isozyme L1 (Homo sapiens) (P09936 whole entry, looked up): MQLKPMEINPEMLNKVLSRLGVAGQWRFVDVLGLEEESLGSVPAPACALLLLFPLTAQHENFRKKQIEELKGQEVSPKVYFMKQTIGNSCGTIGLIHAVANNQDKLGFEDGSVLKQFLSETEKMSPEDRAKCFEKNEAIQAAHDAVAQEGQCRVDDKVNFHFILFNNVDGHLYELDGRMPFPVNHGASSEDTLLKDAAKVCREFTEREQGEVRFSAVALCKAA
# How it was run: (§1)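 Purified isopeptidase activity was measured with ubiquitin-AMC as fluorogenic substrate; IC50 was derived from inhibition.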
# [4] = molecular target: T1, Ubiquitin carboxyl-terminal hydrolase isozyme L5 (Homo sapiens, UniProt Q9Y5K5); test: Inhibition of GST-tagged UCHL5 (unknown origin) using Ub-AMC as substrate preincubated for 30 mins before substrate addition measured after 60 mins by fluorescence assay; how it was run: as §1
# T1 sequence (Q9Y5K5 whole entry): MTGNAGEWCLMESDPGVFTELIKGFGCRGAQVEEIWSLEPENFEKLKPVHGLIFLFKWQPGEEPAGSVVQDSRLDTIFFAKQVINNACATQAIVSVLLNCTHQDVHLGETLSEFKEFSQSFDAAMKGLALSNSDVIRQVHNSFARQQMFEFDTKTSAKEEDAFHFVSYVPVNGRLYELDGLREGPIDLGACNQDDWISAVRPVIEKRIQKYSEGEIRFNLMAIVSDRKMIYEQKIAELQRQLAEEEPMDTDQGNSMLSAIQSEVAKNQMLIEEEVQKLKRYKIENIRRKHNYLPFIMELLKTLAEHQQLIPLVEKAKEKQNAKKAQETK
# [5] = molecular target: T2, Ubiquitin carboxyl-terminal hydrolase 2 (Homo sapiens) (UniProt O75604); test: Inhibition of USP2 catalytic domain (unknown origin) expressed in bacteria using Ub-AMC as substrate preincubated for 30 mins before substrate addition measured after 60 mins by fluorescence assay; how it was run: as §1
# T2 sequence (whole entry): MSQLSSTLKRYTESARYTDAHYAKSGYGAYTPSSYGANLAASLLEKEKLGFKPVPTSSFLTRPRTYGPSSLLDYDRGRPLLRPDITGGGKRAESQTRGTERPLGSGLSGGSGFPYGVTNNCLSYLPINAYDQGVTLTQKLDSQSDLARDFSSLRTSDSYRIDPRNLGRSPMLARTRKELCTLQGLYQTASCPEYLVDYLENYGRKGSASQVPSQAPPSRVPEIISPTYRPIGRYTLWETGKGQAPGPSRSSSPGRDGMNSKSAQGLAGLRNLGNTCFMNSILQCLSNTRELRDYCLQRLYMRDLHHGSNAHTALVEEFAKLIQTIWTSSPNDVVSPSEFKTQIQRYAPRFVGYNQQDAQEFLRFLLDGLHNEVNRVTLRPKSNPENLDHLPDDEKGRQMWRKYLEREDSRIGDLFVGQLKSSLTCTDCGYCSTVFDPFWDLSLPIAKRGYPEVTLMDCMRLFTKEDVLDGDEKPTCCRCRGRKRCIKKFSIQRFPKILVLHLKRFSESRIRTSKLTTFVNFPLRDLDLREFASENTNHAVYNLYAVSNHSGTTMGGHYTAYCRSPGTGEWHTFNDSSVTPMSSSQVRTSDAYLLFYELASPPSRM
# [6] = molecular target: T3, Ubl carboxyl-terminal hydrolase 18 (Homo sapiens, UniProt Q9UMW8); test: Inhibition of recombinant human USP18 (16 to 372 aa) expressed in Sf9 cells using ISG15-AMC as substrate preincubated for 30 mins before substrate addition measured after 60 mins by fluorescence assay
# T3 sequence (Q9UMW8 whole entry): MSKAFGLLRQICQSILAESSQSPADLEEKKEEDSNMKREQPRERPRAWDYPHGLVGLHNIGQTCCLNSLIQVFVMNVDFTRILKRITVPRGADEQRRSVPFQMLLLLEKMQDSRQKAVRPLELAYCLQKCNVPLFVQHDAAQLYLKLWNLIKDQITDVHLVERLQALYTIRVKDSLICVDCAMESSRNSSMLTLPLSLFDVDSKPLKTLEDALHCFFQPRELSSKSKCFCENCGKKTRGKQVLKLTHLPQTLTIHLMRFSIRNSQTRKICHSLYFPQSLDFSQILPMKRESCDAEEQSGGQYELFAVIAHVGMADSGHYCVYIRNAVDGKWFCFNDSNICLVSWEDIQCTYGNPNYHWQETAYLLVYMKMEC
# [7] = molecular target: T4, Ubl carboxyl-terminal hydrolase 18 (Homo sapiens) (UniProt Q9UMW8); test: Inhibition of USP18 (unknown origin) expressed in human A549 cells coexpressing ISG15-GFP assessed as reduction in free GFP at 2.5 to 10 uM after 24 hrs by immunoblot assay; type: cell-based
# T4 sequence (whole entry): T3 sequence (Q9UMW8 whole entry)
# HT-29 [8] = test: Cytotoxicity against human HT-29 cells after 48 hrs by resazurin assay; type: functional, cell-based; conditions: HT-29, 48 h
# [9] = Cytotoxicity against human Hep3B cells after 48 hrs by resazurin assay; type: functional, cell-based, Hep 3B2
# [10] = Cytotoxicity against human MIAPaCa2 cells after 48 hrs by resazurin assay; type: functional, cell-based; conditions: MIA PaCa-2, 48 h
# A549 [11] = test: Induction of cell death in human A549 cells assessed as accumulation of poly-ubiquitinated proteins at 2.5 to 10 uM after 24 hrs by immunoblot assay; type: functional, cell-based
# How it was run: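 A549 cells dosed at three levels (2.5, 5, 10 µM or 1, 2.5, 5 µM depending on inhibitor); lysates made after 24 h. Immunoblots probed poly-ubiquitin, p53 and Noxa, quantified by densitometry; mean of two experiments.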
# A549 [12] = test: Induction of cell death in human A549 cells at 2.5 to 10 uM after 48 hrs by trypan blue assay; type: functional, cell-based
# How it was run: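 A549 or A375 cells treated 48 h with 2.5–10 µM. Cell death was scored by trypan blue exclusion as a function of concentration.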
# A549 [13] = test: Induction of cell death in human A549 cells assessed as accumulation of p53 at 10 uM after 48 hrs by immunoblot assay; type: functional, cell-based
# How it was run: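 A549 cells grown in normal or A375-conditioned medium, treated with 10 µM. Immunoblots probed poly-ubiquitin accumulation, p53 stabilization and Noxa induction.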
# HT-29 [14] = test: Induction of cell death in human HT-29 cells at 2.5 to 10 uM after 48 hrs by trypan blue assay; type: functional, cell-based
# A-375 [15] = test: Induction of cell death in human A375 cells assessed as accumulation of poly-ubiquitinated proteins at 10 uM after 24 hrs by immunoblot assay; type: functional, cell-based
# A-375 [16] = test: Induction of cell death in human A375 cells assessed as stabilization of p53 at 10 uM after 24 hrs by immunoblot assay; type: functional, cell-based
compound,measurement,setting,value
O=C1/C(=C/c2ccc([N+](=O)[O-])cc2)CC(O)C/C1=C\c1ccc([N+](=O)[O-])cc1 (configuration not stated),Activity,U-87 MG [1],Active
same,Activity,U-87 MG [2],Active
same,Activity,U-87MG ATCC,Active
same,inhibition,[3],inactive
same,IC50,[4],43 µM
same,inhibition,[5],inactive
same,IC50,[6],21.2 µM
same,inhibition,[7],Active
same,IC50,HT-29 [8],7.6 µM
same,IC50,[9],8.5 µM
same,IC50,[10],35.2 µM
same,Activity,A549 [11],Active
same,Activity,A549 [12],Active
same,Activity,A549 [13],Active
same,Activity,HT-29 [14],Active
same,Activity,A-375 [15],Active
same,Activity,A-375 [16],Active

# From ChEMBL document CHEMBL3407395, “Synthesis, characterization, and optimization for in vivo delivery of a nonselective isopeptidase inhibitor as new antineoplastic agent” (J Med Chem, 2015)
